Columns and labels:
[1] = biological target: Potassium voltage-gated channel subfamily KQT member 2 (Mus musculus) (UniProt Q9Z351); experiment: Increased outward current at -40 mV mediated by mouse KCNQ2 channel expressed in Xenopus laevis oocytes at 20 uM; format: functional, cell-based; conditions: Oocyte
Summary of the method: (§1)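 Mouse KCNQ2 (mKCNQ2) currents recorded from Xenopus oocytes by two-electrode voltage clamp. Holding potential -90 mV, with about 5 s steps in +10 mV increments up to +40 mV. Records digitized at 5 kHz. Each compound applied at a single concentration (1, 5 or 20 µM) in at least 3 oocytes. Value is the mean percent change in current relative to the drug-free control (100%).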

[2] = biological target: Potassium voltage-gated channel subfamily KQT member 2 (Mus musculus) (UniProt Q9Z351); experiment: Increased outward current at -40 mV mediated by mouse KCNQ2 channel expressed in Xenopus laevis oocytes at 1 uM; format: functional, cell-based; conditions: Oocyte; summary of the method: as §1
[3] = biological target: Potassium voltage-gated channel subfamily KQT member 2 (Mus musculus) (UniProt Q9Z351); experiment: Increased outward current at -40 mV mediated by mouse KCNQ2 channel expressed in Xenopus laevis oocytes at 100 nM; format: functional, cell-based; conditions: Oocyte
[4] = biological target: Potassium voltage-gated channel subfamily KQT member 2 (Mus musculus) (UniProt Q9Z351); experiment: Increased outward current at -40 mV mediated by mouse KCNQ2 channel expressed in Xenopus laevis oocytes at 5 uM; Insoluble; format: functional, cell-based; conditions: Oocyte; summary of the method: as §1
[5] = biological target: Potassium voltage-gated channel subfamily KQT member 2 (Mus musculus) (UniProt Q9Z351); experiment: Increased outward current at -40 mV mediated by mouse KCNQ2 channel expressed in Xenopus laevis oocytes at 20 uM; Insoluble; format: functional, cell-based; conditions: Oocyte; summary of the method: as §1
[6] = biological target: Potassium voltage-gated channel subfamily KQT member 2 (Mus musculus, UniProt Q9Z351); experiment: Increased outward current at -40 mV mediated by mouse KCNQ2 channel expressed in Xenopus laevis oocytes; format: functional, cell-based, Oocyte
Sequence of Potassium voltage-gated channel subfamily KQT member 2 (Q9Z351 whole entry): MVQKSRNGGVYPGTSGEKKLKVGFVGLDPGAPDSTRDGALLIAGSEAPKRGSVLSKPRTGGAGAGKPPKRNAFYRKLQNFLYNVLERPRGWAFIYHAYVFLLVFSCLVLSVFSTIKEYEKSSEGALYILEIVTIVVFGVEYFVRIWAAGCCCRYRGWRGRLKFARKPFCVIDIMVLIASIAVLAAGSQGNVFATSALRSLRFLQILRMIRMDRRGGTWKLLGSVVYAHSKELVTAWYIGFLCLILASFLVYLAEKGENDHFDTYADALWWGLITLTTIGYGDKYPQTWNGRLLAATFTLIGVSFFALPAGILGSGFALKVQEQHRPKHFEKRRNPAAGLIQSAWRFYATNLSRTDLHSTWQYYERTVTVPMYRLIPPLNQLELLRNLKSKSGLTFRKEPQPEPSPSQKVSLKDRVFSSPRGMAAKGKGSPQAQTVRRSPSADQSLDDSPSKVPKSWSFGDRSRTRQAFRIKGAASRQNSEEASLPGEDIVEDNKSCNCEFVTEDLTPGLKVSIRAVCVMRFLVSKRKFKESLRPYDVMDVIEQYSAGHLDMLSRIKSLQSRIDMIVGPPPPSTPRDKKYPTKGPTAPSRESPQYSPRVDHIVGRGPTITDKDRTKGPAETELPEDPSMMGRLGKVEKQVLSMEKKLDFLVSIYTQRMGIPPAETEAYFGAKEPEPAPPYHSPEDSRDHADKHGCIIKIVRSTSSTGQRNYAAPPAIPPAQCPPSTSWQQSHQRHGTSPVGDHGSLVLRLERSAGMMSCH

Sequence of Potassium voltage-gated channel subfamily KQT member 2 (Mus musculus) (Q9Z351 whole entry): as above

Compound | Increase [1] [%] | also measured
O=S(=O)(Nc1c(O)nc2ccccc2c1Cc1ccccc1)C(F)(F)F | 131 | 
Nc1c(O)nc2ccc(C(F)(F)F)cc2c1Cc1cc(Cl)ccc1O | 122 | 
O=S(=O)(Nc1c(O)nc2ccc(C(F)(F)F)cc2c1Cc1cc(Cl)ccc1O)C(F)(F)F | 284 | Increase [2]: 217%; Increase [3]: 143%
COc1ccccc1Cc1c(NS(=O)(=O)C(F)(F)F)c(O)nc2cc(C(F)(F)F)ccc12 | 254 | 
O=S(=O)(Nc1c(O)nc2cc(C(F)(F)F)ccc2c1Cc1ccccc1)C(F)(F)F | 223 | 
Nc1c(O)nc2cc(C(F)(F)F)ccc2c1Cc1cc(Cl)ccc1O |  | Increase [4]: Insoluble; Increase [5]: Insoluble; Increase [2]: 89%
Nc1c(O)nc2ccccc2c1Cc1ccccc1 | 103 | 
CCOC(=O)Nc1ccc(NCc2ccc(F)cc2)cc1N | 269 | 
O=S(=O)(Nc1c(O)nc2cc(C(F)(F)F)ccc2c1Cc1ccccc1O)C(F)(F)F | 277 | 
O=S(=O)(Nc1c(O)nc2cc(C(F)(F)F)ccc2c1Cc1cc(Cl)ccc1O)C(F)(F)F | 271 | Increase [2]: 190%
O=c1[nH]c2ccc(C(F)(F)F)cc2c(Cc2cc(Cl)ccc2O)c1NS(=O)(=O)C(F)(F)F |  | EC50 [6]: 663 nM
COc1ccc(Cl)cc1Cc1c(NS(=O)(=O)C(F)(F)F)c(O)nc2ccc(C(F)(F)F)cc12 | 231 | 
O=S(=O)(Nc1c(O)nc2cc(C(F)(F)F)ccc2c1Cc1cccc(Cl)c1)C(F)(F)F | 220 | 

Source: ChEMBL document CHEMBL1148224, “The synthesis and structure-activity relationships of 3-amino-4-benzylquinolin-2-ones; discovery of novel KCNQ2 channel openers” (Bioorg Med Chem Lett, 2004)
